Tests used:
Integrin alpha-4/beta-1 [1] = biological target: T1, Integrin alpha-4/beta-1 (Homo sapiens, UniProt P05556+P13612); test: Inhibition of VLA-4 to VCAM-1 binding; assay type: protein-complex assay
Outline: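 Test compounds titrated into a solution of 2-domain VCAM-Fc-Ig, then added to assay wells. Buffer: TBS with 1% BSA, 1 mM MnCl2 and 0.1% Tween. Incubated 2 h at room temperature, then washed. Bound VCAM detected with peroxidase-coupled anti-human Fc. Reported as IC50.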

Rattus norvegicus = organism: Rattus norvegicus; test: Clearance rate constant using isolated perfused rat liver (IPRL) assay; assay type: ADME
Integrin alpha-4/beta-1 [2] = biological target: T1, Integrin alpha-4/beta-1; test: Inhibition of VLA-4 to VCAM-1 binding in Jurkat cell adhesion assay; assay type: cell-based
Outline: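 Jurkat cells expressing VLA-4 incubated 30 min at 37 °C with test compounds on human 2-domain VCAM-1-Fc, which was immobilised on the plate via anti-human Fc. Plates washed and adherent cells stained with Rose Bengal. Reported as IC50.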

T1 sequence (P05556 whole entry): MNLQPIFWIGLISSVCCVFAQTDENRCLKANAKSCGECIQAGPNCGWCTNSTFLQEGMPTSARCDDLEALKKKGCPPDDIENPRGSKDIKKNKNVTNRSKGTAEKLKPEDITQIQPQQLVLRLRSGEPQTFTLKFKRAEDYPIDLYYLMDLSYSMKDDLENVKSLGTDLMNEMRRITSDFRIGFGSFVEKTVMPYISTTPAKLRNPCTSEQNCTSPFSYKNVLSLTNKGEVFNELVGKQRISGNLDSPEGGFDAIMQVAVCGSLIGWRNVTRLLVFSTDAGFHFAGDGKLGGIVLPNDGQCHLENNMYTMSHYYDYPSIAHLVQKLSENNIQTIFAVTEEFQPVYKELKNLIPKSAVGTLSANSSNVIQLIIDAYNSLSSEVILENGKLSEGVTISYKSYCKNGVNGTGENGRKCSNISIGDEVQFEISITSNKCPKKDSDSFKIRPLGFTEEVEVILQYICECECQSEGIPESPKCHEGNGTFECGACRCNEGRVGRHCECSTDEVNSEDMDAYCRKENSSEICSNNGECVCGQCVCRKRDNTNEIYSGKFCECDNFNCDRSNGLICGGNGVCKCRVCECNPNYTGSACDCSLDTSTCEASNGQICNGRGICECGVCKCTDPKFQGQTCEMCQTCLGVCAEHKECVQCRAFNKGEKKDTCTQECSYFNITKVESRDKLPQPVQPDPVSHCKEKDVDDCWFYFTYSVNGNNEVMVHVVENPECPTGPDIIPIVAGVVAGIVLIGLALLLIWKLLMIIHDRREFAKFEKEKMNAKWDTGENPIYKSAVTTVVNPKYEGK
T1 sequence (P13612 whole entry): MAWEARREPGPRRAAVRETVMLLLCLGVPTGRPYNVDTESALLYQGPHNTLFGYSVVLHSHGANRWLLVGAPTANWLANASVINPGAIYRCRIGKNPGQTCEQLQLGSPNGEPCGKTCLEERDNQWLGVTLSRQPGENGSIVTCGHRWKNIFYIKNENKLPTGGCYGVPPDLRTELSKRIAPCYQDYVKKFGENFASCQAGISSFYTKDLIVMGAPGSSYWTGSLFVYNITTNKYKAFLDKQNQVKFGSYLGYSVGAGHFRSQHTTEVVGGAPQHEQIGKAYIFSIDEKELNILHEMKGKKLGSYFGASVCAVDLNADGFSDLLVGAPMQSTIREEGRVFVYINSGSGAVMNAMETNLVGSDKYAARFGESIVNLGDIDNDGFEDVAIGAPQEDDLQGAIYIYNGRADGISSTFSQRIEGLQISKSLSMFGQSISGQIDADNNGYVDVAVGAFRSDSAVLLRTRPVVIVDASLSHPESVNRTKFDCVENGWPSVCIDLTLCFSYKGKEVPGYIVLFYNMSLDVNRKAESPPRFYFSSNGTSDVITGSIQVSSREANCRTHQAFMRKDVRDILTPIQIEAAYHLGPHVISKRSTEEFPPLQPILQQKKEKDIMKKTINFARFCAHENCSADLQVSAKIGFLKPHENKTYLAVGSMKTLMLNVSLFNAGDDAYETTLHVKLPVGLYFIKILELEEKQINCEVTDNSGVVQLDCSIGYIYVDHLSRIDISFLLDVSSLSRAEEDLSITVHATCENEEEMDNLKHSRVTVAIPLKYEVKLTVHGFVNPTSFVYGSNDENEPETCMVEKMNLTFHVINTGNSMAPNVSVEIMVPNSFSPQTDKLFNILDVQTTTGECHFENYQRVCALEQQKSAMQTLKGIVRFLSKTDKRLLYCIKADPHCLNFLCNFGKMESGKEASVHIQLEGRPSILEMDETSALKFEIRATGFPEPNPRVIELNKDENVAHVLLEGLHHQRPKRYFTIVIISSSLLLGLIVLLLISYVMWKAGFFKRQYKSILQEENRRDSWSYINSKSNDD

Row | SMILES | IC50 (Integrin alpha-4/beta-1 [1]) [µM] | k (Rattus norvegicus) [h⁻¹] | IC50 (Integrin alpha-4/beta-1 [2]) [µM]
1 | CC(=O)N1CSC[C@@H]1C(=O)N/C(=C\c1ccc(NC(=O)c2c(Cl)cccc2Cl)cc1)C(=O)O | 0.005 | 3.9 | 0.14
2 | CC(=O)N1CSCC1C(=O)N/C(=C/c1ccc(OCc2c(Cl)cccc2Cl)cc1)C(=O)O (stereo not drawn) | 7.4 | 0.4 | 83
3 | O=C(O)/C(=C/c1ccc(OCc2c(Cl)cncc2Cl)cc1)NC(=O)c1cccnc1Cl | 0.14 | – | 14
4 | CC(=O)N1CSC[C@@H]1C(=O)N/C(=C/c1ccc(NC(=O)c2c(Cl)cccc2Cl)cc1)C(=O)O | 0.4 | 0.7 | 29
5 | CC(=O)N1CSC[C@@H]1C(=O)N/C(=C\c1ccc(OCc2c(Cl)cccc2Cl)cc1)C(=O)O | 2.8 | 4.1 | 5
6 | CC(=O)N1CSC[C@@H]1C(=O)N/C(=C/c1ccc(NC(=O)c2c(Cl)cncc2Cl)cc1)C(=O)O | 0.06 | 1.2 | 0.2
7 | O=C(O)/C(=C/c1ccc(NC(=O)c2c(Cl)cncc2Cl)cc1)NC(=O)c1cccnc1Cl | 0.0014 | 3.9 | 0.07
8 | O=C(O)/C(=C\c1ccc(NC(=O)c2c(Cl)cncc2Cl)cc1)NC(=O)c1cccnc1Cl | 0.066 | 1.5 | 8.5
9 | O=C(O)C1=Cc2ccc(NC(=O)c3c(Cl)cncc3Cl)cc2NC(c2cccnc2Cl)=N1 | 0.055 | 5.3 | 0.41
10 | O=C(O)/C(=C/c1ccc(OCc2c(Cl)cccc2Cl)cc1)NC(=O)c1cccnc1Cl | 0.22 | 3.7 | 7.1
11 | CC(=O)N1CSC[C@H]1C(=O)N/C(=C/c1ccc(OCc2ccccc2)cc1)C(=O)O | 1.5 | 0.6 | 20
12 | CC(=O)N1CSC[C@@H]1C(=O)N/C(=C\c1ccc(NC(=O)c2c(Cl)cncc2Cl)cc1)C(=O)O | 0.002 | 4.4 | 0.025
13 | CC(C)(C)C(=O)N/C(=C/c1ccc(NC(=O)c2c(Cl)cccc2Cl)cc1)C(=O)O | 2.7 | – | 80
14 | CC(=O)N1CSC[C@H]1C(=O)N/C(=C\c1ccc(OCc2ccccc2)cc1)C(=O)O | 2.2 | 3.8 | 71
15 | CC(C)(C)C(=O)N/C(=C\c1ccc(NC(=O)c2c(Cl)cccc2Cl)cc1)C(=O)O | 0.05 | 4.8 | 3.7

Reference: ChEMBL document CHEMBL1136610, “Dehydrophenylalanine derivatives as VLA-4 integrin antagonists” (Bioorg Med Chem Lett, 2003)
